From PubChem BioAssay
Only some compounds are listed: those with a hit (about 6.8% of all), similar ones and a draw of the others.
HSF1 activator: increases HSF-1 driven luciferase reporter signal; hit rate 1.7% among 300,000; NIH3T3-HGL HSF-1 luciferase reporter, MG132, 8 h; 100% = twice DMSO control signal; activation, % at 9 µM;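 active = mean replicate activation of at least 50% with a set share of replicates each reaching 50%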;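 note: 0% = median of the neutral control wells and 100% = twice that signal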
ALR H2O2 inh: blocks human ALR sulfhydryl oxidase activity. purified ALR, DTT oxidation, H2O2 HRP-luminol luminescence. hit rate 3.8% among 290,000. inhibition, % (no concentration beside the values). P55789. AID 485317;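 active = mean replicate inhibition above about 79%, with every replicate also reaching it, limit read from the data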
Target sequence (P55789 whole entry, looked up): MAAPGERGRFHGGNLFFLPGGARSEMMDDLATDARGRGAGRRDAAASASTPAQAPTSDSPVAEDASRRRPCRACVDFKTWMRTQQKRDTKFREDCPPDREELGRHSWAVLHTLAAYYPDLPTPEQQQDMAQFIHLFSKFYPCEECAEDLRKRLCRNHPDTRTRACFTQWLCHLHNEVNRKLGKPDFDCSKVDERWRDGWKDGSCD
HSF1 inhib: HSF1 inhibition; AID 2098; hit rate 0.77% among 300,000; NIH3T3-HGL HSE-luciferase, MG132-induced, luminescence 8 h; hits give low values; activity change, negative = inhibition, % at 7.5 µM (by protocol);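 active = more than half of replicate wells show activity change below -50%, luminescence cut by over half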;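 note: luciferase reports HSF-1 transcriptional activity via heat shock element; 0% = median of DMSO wells and -100% = zero luminescence signal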
HCV core dimer: HCV core protein dimerization inhibition; hit rate 0.33% among 300,000; inhibition, % at 5 µM; AID 1899; TR-FRET GST/Flag-core106 dimerization, 1536-well;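 active = inhibition above the mean of all tested compounds plus 3 SD, set per screening campaign, cut at about 45% in these data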
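Assay system: GST-tagged and Flag-tagged HCV core protein residues 1-106 / Times: compound-protein-antibody incubation 4 h at 22.5 °C / Signal: time-resolved FRET, ex 340 nm, em 617 and 671 nm / Evaluation: % inhibition based on acceptor/donor emission ratio / Benchmarks: wells lacking GST-core106 and wells with excess unlabelled core106 / Repeats: singlicate, one well per compound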
PHOSPHO1 inh: inhibitors of human PHOSPHO1 phosphatase. inhibition, % at 13.3 µM. recombinant PHOSPHO1, absorbance phosphatase assay. hit rate 1.1% among 290,000. Q8TCT1; in the data active = inhibition above about 60%
Target sequence (Q8TCT1 whole entry, looked up): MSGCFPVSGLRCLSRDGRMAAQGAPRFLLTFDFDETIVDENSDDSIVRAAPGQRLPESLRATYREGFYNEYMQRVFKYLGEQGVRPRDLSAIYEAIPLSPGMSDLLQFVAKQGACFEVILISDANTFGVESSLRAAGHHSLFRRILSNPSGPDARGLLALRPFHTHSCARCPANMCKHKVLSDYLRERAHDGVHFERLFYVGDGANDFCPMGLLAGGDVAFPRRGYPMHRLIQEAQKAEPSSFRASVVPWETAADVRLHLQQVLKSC
AI-2 QS mod: modulates the Vibrio harveyi AI-2 quorum sensing system. Vibrio harveyi JMH597 AI-2 luminescence/OD600 ratio, 9 h; hits give low values; strain lacks LuxN and CqsS sensors; 0 = neutral-control median. activity change, % at 7.5 µM. hit rate 0.4% among 300,000. AID 2094; in the data active = activity change below about -75%, passing the limit was not always enough;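 note: luminescence divided by OD600 gain over 9 h not by final OD600 alone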
Starred values were filed as active, the others as inactive; ? = inconclusive; nt = not tested or not shown.

SMILES	HSF1 activator	ALR H2O2 inh	HSF1 inhib	HCV core dimer	PHOSPHO1 inh	AI-2 QS mod
Cc1ccc(S/C=C\C(=O)c2ccccc2)cc1	118*	4	85	9	-11	?
O=C1CCCCN1CCCC(=O)N1CCCC(Nc2ccccc2)C1 (configuration not stated)	-2	99*	3	-11	21	4
Cc1c(C2C(C#N)=C(N)N(c3cccc([N+](=O)[O-])c3)C3=C2C(=O)CCC3)cnn1C (configuration not stated)	-5	1	-6	-4	52	10
CN(C)c1ccc(C(=O)Nc2nc3c(s2)CCCC3)cc1	13	96*	-2	0	8	42
N#Cc1ccsc1NC(=O)CN1CCCCCC1	9	3	1	-6	-14	34
O=[N+]([O-])c1ccc(S(=O)(=O)Nc2nc(-c3ccccc3)cs2)cc1	-12	34	-4	8	nt	-3
Cc1onc(C(=O)Nc2sc3c(c2C#N)CCCC3)c1[N+](=O)[O-]	13	90*	7	-10	21	10
CCCNC(=O)c1ccc(N2CCC3(CC2)CC(c2cccc(Br)c2)=NO3)c(NC(=O)c2ccc(Br)cc2)c1	-91	-7	-89*	-17	nt	21
N#C/C(=C/c1ccc(Br)o1)C(N)=O	-92	8	-92*	2	11	21
CC1(C)Cc2c(C#N)c(NCCN3CCOCC3)nc(-c3ccco3)c2CO1	7	0	7	-4	29	15
N=C1/C(=C/c2cccs2)C(=O)N=C2SN=C(SCc3ccccc3)N12	-4	96*	10	1	6	27
CNC(=O)N(O)C1N(/N=C/c2ccc(N(C)C)cc2)C(=S)SC1(C)C (configuration not stated)	6	99*	-5	-2	24	24
Cc1ccc(-n2c(SCC(=O)N(C)C)nnc2-c2ccco2)cc1	5	-8	3	-4	19	18
O=[N+]([O-])c1cccnc1N1CCCCC1	1	-4	2	5	32	19
CCOc1ccc(NCc2nnc(SCc3ccc(Cl)cc3)n2-c2ccccc2)cc1	-4	-10	-2	2	-15	7
Cc1ccccc1NC(=O)CSc1nnc2ccc(-c3cccnc3)nn12	-4	nt	-2	-4	nt	34
COc1ccc(C(=O)Nc2ccc3c(c2)C(=O)c2ccccc2C3=O)cc1OC	6	-3	-2	10	-2	23
CCN(CC)c1ccc(/C=C(\C#N)c2ccccn2)cc1	-64	44	-58*	0	-4	18
CNC(=S)N/N=C/c1c(Cl)cccc1Cl	-67	1	-59*	-3	-11	8
CC(C)CNC(=S)N1CCC(NC(=O)c2ccco2)CC1	-14	-19	-6	2	4	12
COc1ccc(N/N=C(\C#N)C(N)=O)cc1	8	98*	2	-1	-2	17
O=C(O)c1ccc(/C=N/NC(=O)C(O)(c2ccccc2)c2ccccc2)cc1	27	-11	7	-6	nt	28
COc1ccc(-n2cnnc2SCC(=O)N2CCN(c3ccccc3)CC2)cc1	-6	26	7	4	93*	52
CCOC(=O)CSC1=Nc2ccccc2C2=NC(CC(=O)NCc3ccccc3)C(=O)N12 (configuration not stated)	9	98*	11	10	18	35
CNc1ccc2nnc(C(F)(F)C(F)(F)C(F)(F)F)n2n1	4	-4	-11	-2	41	21
SMILES	HSF1 activator	ALR H2O2 inh	HSF1 inhib	HCV core dimer	PHOSPHO1 inh	AI-2 QS mod
O=C(Nc1ccc(N2CCOCC2)c(Cl)c1)c1cccnc1Cl	2	-3	2	8	-1	7
Cc1ccc(-c2ccc(C#N)c(=O)n2CC(=O)N(C)C)cc1	32	-10	3	-12	19	15
CCOC(=O)c1ccccc1NC(=O)C1CSC2(C)CCC(=O)N12 (configuration not stated)	7	-9	3	5	13	33
Clc1ccc(-c2ccc(CNCC3CCCO3)o2)cc1 (configuration not stated)	79*	nt	62	1	46	33
Cc1nc2ccc(-c3nc4cc(N)ccc4o3)cc2[nH]1	-10	98*	14	1	-4	11
Nc1c(C(=O)Nc2ccccc2)sc2nc3c(c(-c4ccco4)c12)CCC3	2	-5	-2	15	87*	19
COc1cc(Cl)ccc1NC(=S)N(CCN1CCOCC1)C1CCN(C(C)=O)CC1	-6	nt	-7	-2	-12	10
Cc1c(O)c(CN2CCCCC2)cc2c1oc(=O)c1ccccc12	35	18	5	1	40	-5
Cc1c(C(=O)Nc2ccccc2)csc1-c1ccccc1	61*	-2	28	4	5	1
CCOc1ccc(NS(=O)(=O)c2ccc(C(=O)N(C)CC(=O)Nc3ccc(C)cc3)cc2)cc1	59*	-13	30	7	nt	22
COc1ccc(/C=N/NC(=O)CCn2nc(C)cc2C)cc1O	8	77*	-6	-3	12	16
O=C(C1CCCN1S(=O)(=O)c1cccc2cccnc12)N1CCN(c2ccccc2)CC1 (configuration not stated)	6	88*	0	4	-4	23
COc1cc(OC)c(C2Nc3ccccc3NC3=C2C(=O)CC(C)(C)C3)cc1OC (configuration not stated)	-15	87*	4	3	24	31
Cc1oc(-c2ccccc2)nc1CS(=O)CC(=O)NC1CCCC1 (configuration not stated)	8	99*	11	7	23	16
Brc1cnc2nc(SC/C=C/c3ccccc3)[nH]c2c1	62*	-15	50	4	14	15
COC(C[C@@H]1O[C@@H]1[C@H](O)COCc1ccccc1)OC	nt	-1	nt	nt	22	nt
Cc1cccc(NC(=S)N2CCN(S(C)(=O)=O)CC2)c1	-9	-4	6	7	21	33
S=c1[nH]nc(-c2ccccc2)n1/N=C/c1cccc(Br)c1	18	nt	-3	8	-94	49
O=C(C#Cc1ccccc1)Nc1ccccc1F	106*	12	58	-7	47	-87*
CCCN(CC(=O)Nc1ccccc1OC)C(=O)c1ccc2[nH]c3c(c2c1)CC(C)CC3 (configuration not stated)	nt	-10	nt	nt	nt	nt
O=C(Cn1cnc2ccccc21)N/N=C/c1ccccc1	-8	-19	-4	5	-6	-6
CC1(c2ccc(Cl)cc2)NC(=O)N(CC(=O)N2CCc3ccccc32)C1=O (configuration not stated)	nt	-4	nt	nt	nt	nt
COC(=O)c1cc(NS(=O)(=O)c2ccc(N3CCOCC3)c(N)c2)cc(C(=O)OC)c1	5	34	-1	11	0	11
Cc1cccc(N=C2NC(=O)S/C2=C\c2ccco2)c1	8	-6	7	-6	-2	21
